Screens deposited in PubChem BioAssay by several laboratories.
Most compounds without a hit are left out; they make up all but 2% or so of the library.
HCV core dimer – HCV core protein dimerization inhibition. TR-FRET GST/Flag-core106 dimerization, 1536-well. inhibition, % at 5 µM. actives 0.33% (n = 300,000). AID 1899;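 active = inhibition above the mean of all tested compounds plus 3 SD, set per screening campaign, cut at about 45% in these data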
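Test system: GST/Flag-tagged HCV core106 proteins; Medium: KF-containing HEPES buffer, pH 7.45, DTT, CHAPS, BSA; Times: compound-protein-antibody incubation 4 h at 22.5 °C; Detection: TR-FRET 671 and 617 nm emission; Benchmarks: wells lacking GST-core106 and wells with excess unlabelled core106.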
NS3 helicase inh – HCV NS3 helicase inhibition; NS3 helicase DNA unwinding, Cy5 molecular beacon fluorescence; inhibition, % at 10.9 µM; actives 0.56% (n = 290,000); AID 1800;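 active = inhibition above the mean of all tested compounds plus 3 SD, set per campaign, cut at about 35% in these data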;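 also: 0% = DMSO wells and 100% = thioflavine S control wells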
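System: Hepatitis C virus NS3 helicase domain fragment enzyme | Reagent: Annealed dual-labelled DNA beacon duplex, ATP-started | Compound dosing: 10.9 µM single point, 0.8% DMSO | Incubation: 1 h reaction at 25 °C, ATP-initiated | Technique: Cy5 fluorescence | Evaluation: Percent inhibition from t60/t0 fluorescence ratio | Benchmarks: Low DMSO, high thioflavine S at 110 µM | Replication: Singlicate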
PABP FP inh – PABP-poly(A) binding inhibition | P11940 | PABP-poly(A) RNA binding, fluorescence polarization | inhibition, % at 35 µM | actives 1% (n = 290,000);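 also: calls also rest on retests at 20 µM and on dose response follow-up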
Target sequence (P11940 whole entry, looked up): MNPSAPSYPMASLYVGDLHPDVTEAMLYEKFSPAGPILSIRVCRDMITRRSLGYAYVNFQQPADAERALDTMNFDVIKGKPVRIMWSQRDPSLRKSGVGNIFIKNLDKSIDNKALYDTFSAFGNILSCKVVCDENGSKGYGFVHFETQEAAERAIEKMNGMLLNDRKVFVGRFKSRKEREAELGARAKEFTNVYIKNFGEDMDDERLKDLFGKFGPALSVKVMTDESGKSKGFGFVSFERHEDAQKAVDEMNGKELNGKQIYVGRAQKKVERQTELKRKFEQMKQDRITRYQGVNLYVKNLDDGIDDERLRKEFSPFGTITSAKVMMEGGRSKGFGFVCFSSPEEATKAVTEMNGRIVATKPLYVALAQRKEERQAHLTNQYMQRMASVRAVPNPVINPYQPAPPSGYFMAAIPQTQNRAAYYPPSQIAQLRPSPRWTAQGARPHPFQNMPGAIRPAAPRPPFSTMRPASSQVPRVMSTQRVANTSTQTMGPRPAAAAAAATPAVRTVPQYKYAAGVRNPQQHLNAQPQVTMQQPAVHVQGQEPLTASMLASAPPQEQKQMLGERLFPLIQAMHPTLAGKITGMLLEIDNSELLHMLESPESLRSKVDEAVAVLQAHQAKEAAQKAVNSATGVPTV
FID counter – displaces DNA intercalator in HCV helicase counter-screen; inhibition, % at 7.9 µM; actives 0.17% (n = 290,000); DNA fluorescent intercalator displacement, fluorescence; in the data active = inhibition above about 37%;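 also: 0% = vehicle and 100% = reference compound; higher means more ethidium bromide displaced from hairpin DNA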
MLLE-PAM2 inh – blocks PAM2 peptide binding to the PABP1 MLLE domain | P11940 | GST-MLLE / FITC-PAM2 fluorescence polarization | inhibition, % at 20 µM | actives 0.36% (n = 360,000) | AID 588489; in the data active = inhibition above about 35%, passing the limit was not always enough;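 also: plate controls were DMSO wells with GST-MLLE for no effect and wells lacking GST-MLLE protein for full effect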
eIF4H FP inh – inhibitors of RNA binding by human eIF4H. Q15056. eIF4H fluorescence polarization binding assay. inhibition, % at 35 µM. actives 0.94% (n = 290,000);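 also: calls also rest on retests at 20 µM and on dose response follow-up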
* hit, by the source's call; i = inactive; ? = inconclusive; . = no result given. Unless noted, no rule for the calls is given here.

SMILES | HCV core dimer | NS3 helicase inh | PABP FP inh | FID counter | MLLE-PAM2 inh | eIF4H FP inh
CCN(CC)CCNC(=S)Nc1ccc2nc(N3CCCC3)cc(C)c2c1 | 0 | -1 | -10 | 49* | -1 | -11
Cc1nc(SCC(=O)c2cc(C)n(C3CC3)c2C)c2ccccc2n1 | . | . | . | . | 7 | .
Cc1cc(C(=O)Nc2ccc(C)c(C)c2)n(-c2ccccc2)n1 | 5 | -11 | 4 | -24 | 7 | 7
Cc1cc(SCC(=O)NC(=O)NCc2ccco2)nc2c(C)cccc12 | 48* | 22 | 27* | -7 | 14 | 51*
COC(=O)[C@@H](c1ccccc1)N(C)S(=O)(=O)c1cccc(S(=O)(=O)N(C)[C@@H](C(=O)OC)c2ccccc2)c1 | 7 | -24 | 7 | -33 | -6 | -11
CCN1C=C(Cc2ccccc2C)C2=C(C1)C(c1ccccc1C)C(C#N)=C(N)O2 (stereo unspecified) | 29 | -1 | 52* | -21 | -5 | 20
CCCCCCC(=O)N(O)C1CC(=O)N(c2ccc(C)cc2)C1=O (stereo unspecified) | 3 | 19 | -13 | -18 | 44* | -9
CCc1nnc(NS(=O)(=O)c2ccc(NC(=S)NC(=O)c3ccc(F)cc3)cc2)s1 | 5 | 25 | 119 | -26 | 28 | 0.6*
CCN(CC)CCCNc1cc(C(F)(F)F)c(C#N)c2nc3ccccc3n12 | -17 | 2 | 25* | -4 | 24 | 76
CCCCCCCCCCCCN1C/C(=C\C(=O)OCC)c2cc(C(F)(F)F)ccc2S1(=O)=O | 12 | 25 | 2 | -19 | -25 | -2
CCCCN(C(=S)NC(=O)c1ccccc1)c1c(N)n(Cc2ccccc2)c(=O)[nH]c1=O | -2 | -8 | 27 | -30 | 37* | 1
Cc1ccc(-n2nc3c(N4CCC(C(=O)NCCc5ccccc5C)CC4)nnc(C)c3c2C)cc1 | 24 | -93 | -7 | 37* | -15 | -2
COc1ccc(C2C(C(C)=O)=C(C)N=c3s/c(=C\c4cc(C)n(C)c4C)c(=O)n32)c(OC)c1 (stereo unspecified) | -7 | 1 | ? | -17 | 49 | ?
O=C(Nc1cccc(Oc2ccccc2)c1)C1Cc2c(-c3ccc4c(c3)OCO4)ccnc2O1 (stereo unspecified) | . | . | . | . | 6 | .
COc1ccc(NC(=O)COC(=O)c2c3c(nc4ccccc24)CCCC3)cc1 | 8 | -8 | -5 | -18 | 6 | 2
CC(=O)N(CCCc1ccc(C(C)(C)C)cc1)CCCN(C)C | -1 | -36 | -5 | 38* | -2 | -8
O=C1C(Cl)=C(N2CCC(C(=O)O)CC2)C(=O)c2ccccc21 | -2 | 6 | 34 | -8 | 55* | 13
COc1ccc(NS(=O)(=O)c2ccc(N3CCCC3)c(NC(=S)Nc3ccc(SC(F)F)cc3)c2)cc1 | 16 | -4 | 4 | -7 | 40* | -12
COCCNC(=O)C1(C)CCCN(C(=O)c2cc(C)on2)C1 (stereo unspecified) | . | . | . | . | 2 | .
COc1ccc(/C=N/N2CCOCC2)cc1COc1ccc(Cl)cc1 | -5 | -8 | ? | 3 | 18 | -2
FC(F)(F)c1cnc(Sc2nnc(-c3cccs3)n2CC2CCCO2)c(Cl)c1 (stereo unspecified) | 4 | 4 | 4 | -22 | -10 | -10
COc1ccc(/C=C2\SC(=S)N(CCCC(=O)Nc3ccccc3C(=O)O)C2=O)cc1OC | -2 | -11 | 34* | 20 | -68 | 57
COc1ccc(NC(=O)CSc2ccc(NC(C)=O)cc2)cc1S(=O)(=O)N1CCOCC1 | . | . | . | . | -18 | .
Cc1cn([C@H]2C[C@H](O)[C@@H](CNC(=O)[C@H](N)Cc3cn(COCc4ccccc4)cn3)O2)c(=O)[nH]c1=O | . | . | . | . | -5 | .
Cc1ccccc1S(=O)(=O)NC(=O)C1(C)CCN1C(=O)CC(c1ccccc1)c1ccccc1 (stereo unspecified) | . | . | . | . | -6 | .
SMILES | HCV core dimer | NS3 helicase inh | PABP FP inh | FID counter | MLLE-PAM2 inh | eIF4H FP inh
CC(C)Oc1ccc(C(=O)NC2=NCCS2)cc1 | -1 | 19 | 8 | 2 | 40* | -3
O=C(Nc1ccccc1N1CCCCC1)c1ccc(-c2cccc(Cl)c2)o1 | -9 | -16 | -8 | -3 | -8 | 6
N#CC1=C(N)OC2=C(CC/C2=C\c2ccc(F)cc2)C1c1ccc(F)cc1 (stereo unspecified) | 52* | 23 | -11 | -19 | . | ?
CCOC(=O)C1=C(O)/C(=C/N(C)C)N=C1C | -6 | 7 | 89* | -1 | 19 | 89*
CC1=Nc2ccccc2/C1=C/c1c(N)n2c(S(=O)(=O)C(C)C)nsc2nc1=O | -1 | 30 | -7 | -25 | -18 | 1
O=[N+]([O-])c1ccc(/C=C/C2=NN(c3ccccc3)C(c3ccco3)C2)cc1 (stereo unspecified) | 5 | 7 | -4 | 2 | -113 | 23
CC(=O)Nc1ccc(NC(=S)NC(=O)c2oc3ccccc3c2C)cc1 | 8 | -5 | -3 | 1 | 12 | -11
COC(=O)c1ccc(N2NC(=O)/C(=C/c3ccc(-c4ccc(Cl)c(C(=O)O)c4)o3)C2=O)cc1 | . | 9 | 63* | -11 | -14 | 71*
Cc1ccc(NC(=O)COC(=O)C2CC2(Cl)Cl)cc1C (stereo unspecified) | 2 | 4 | 31 | -6 | -17 | -10
Cn1c(=O)c2cc(NC(=O)NCc3ccccc3)ccc2n1C/C=C/c1ccccc1 | . | . | . | . | -3 | .
COc1ccc2c3c(cccc13)N(C)N=C2C | -37 | 11 | ? | 7 | 95* | 100*
COc1ccc2nc(Cl)c(C3CC(c4ccco4)=NN3C(=O)CCC(=O)O)cc2c1 (stereo unspecified) | -6 | 21 | 4 | -42 | -2 | 92*
O=C1c2ccccc2C(=O)c2c1cccc2N(CCO)CCO | -44 | 5 | ? | 8 | 41* | ?
Cc1ccc2c(c1)S/C(=C\c1cccc[n+]1C)N2CCO | 6 | 6 | 75* | -2 | -144 | -6
CCNC(=O)C1CCCN(C(=O)c2cccc(OC(F)(F)F)c2)CC1 (stereo unspecified) | . | . | . | . | 1 | .
CC(C)(C)c1ccc(/C([O-])=C(/C(=S)NCc2ccco2)[n+]2ccccc2)cc1 | 53* | 14 | 60* | -3 | . | 32*
NC(=O)COC(=O)c1cccc(S(=O)(=O)N2CCN(c3ccccc3)CC2)c1 | 0 | -1 | -7 | -5 | -6 | -1
COC(=O)c1c(NC(=O)c2ccccc2OC)sc(C(=O)N2CCOCC2)c1C | 6 | -18 | 2 | -33 | -4 | -9
Cc1ccc(NC(=O)c2cccc3c2C(=O)N(C2CCCCC2)C3)c(Cl)c1 | 14 | -4 | -8 | -9 | -13 | -9
Cn1c(SCC(=O)c2ccc(O)c(O)c2)nnc1-c1cccs1 | -2 | 16 | 33* | -8 | 7 | 50*
O=C1CN(C(=O)CSc2nc(-c3ccccc3)cs2)c2ccccc2N1 | 6 | -5 | 20 | -19 | 6 | 2
c1ccc(Cc2nn3c(-c4ccncc4)nnc3s2)cc1 | 4 | -4 | 1 | -5 | 38* | 4
COCc1c(Br)c(C)nc(OCC(=O)N/N=C/c2cc(C)n(-c3ccc([N+](=O)[O-])cc3)c2C)c1C#N | 48* | 0 | 8 | -2 | 0 | 8
Cc1ccc(C)c(NC(=S)NC(=O)c2cncc(Br)c2)c1 | 7 | . | . | . | 40* | .
COc1ccc(F)c(CN2CCC(CO)(Cc3cccc(C(F)(F)F)c3)CC2)c1 | -3 | -28 | -1 | 39* | 6 | 1
